In ChEMBL document CHEMBL1137618, “Synthesis and structure-activity relationship studies of 3,6-diazabicyclo[3.2.0]heptanes as novel alpha4beta2 nicotinic acetylcholine receptor selective agonists” (J Med Chem, 2007):

Experiments:
[1] = target: T1, Neuronal acetylcholine receptor; alpha4/beta2 (Homo sapiens, UniProt P17787+P43681); assay: Agonist activity at recombinant human alpha-4-beta-2 nAChR expressed in HEK293 cells assessed as induction of calcium influx by FLIPR assay relative to nicotine; format: functional, cell-based
T1 sequence (P17787 whole entry): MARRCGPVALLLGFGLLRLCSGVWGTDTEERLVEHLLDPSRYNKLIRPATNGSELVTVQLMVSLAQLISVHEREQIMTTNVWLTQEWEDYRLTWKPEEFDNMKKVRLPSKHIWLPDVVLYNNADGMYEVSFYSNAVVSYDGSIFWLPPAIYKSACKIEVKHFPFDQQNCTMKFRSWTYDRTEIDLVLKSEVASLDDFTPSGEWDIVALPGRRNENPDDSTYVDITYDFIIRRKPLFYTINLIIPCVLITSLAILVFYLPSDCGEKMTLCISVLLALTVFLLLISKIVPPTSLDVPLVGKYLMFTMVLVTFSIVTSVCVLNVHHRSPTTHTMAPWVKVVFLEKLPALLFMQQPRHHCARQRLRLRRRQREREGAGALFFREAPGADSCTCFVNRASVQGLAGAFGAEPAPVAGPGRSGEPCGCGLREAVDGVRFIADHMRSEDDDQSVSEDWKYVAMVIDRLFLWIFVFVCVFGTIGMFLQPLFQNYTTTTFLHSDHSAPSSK
T1 sequence (P43681 whole entry): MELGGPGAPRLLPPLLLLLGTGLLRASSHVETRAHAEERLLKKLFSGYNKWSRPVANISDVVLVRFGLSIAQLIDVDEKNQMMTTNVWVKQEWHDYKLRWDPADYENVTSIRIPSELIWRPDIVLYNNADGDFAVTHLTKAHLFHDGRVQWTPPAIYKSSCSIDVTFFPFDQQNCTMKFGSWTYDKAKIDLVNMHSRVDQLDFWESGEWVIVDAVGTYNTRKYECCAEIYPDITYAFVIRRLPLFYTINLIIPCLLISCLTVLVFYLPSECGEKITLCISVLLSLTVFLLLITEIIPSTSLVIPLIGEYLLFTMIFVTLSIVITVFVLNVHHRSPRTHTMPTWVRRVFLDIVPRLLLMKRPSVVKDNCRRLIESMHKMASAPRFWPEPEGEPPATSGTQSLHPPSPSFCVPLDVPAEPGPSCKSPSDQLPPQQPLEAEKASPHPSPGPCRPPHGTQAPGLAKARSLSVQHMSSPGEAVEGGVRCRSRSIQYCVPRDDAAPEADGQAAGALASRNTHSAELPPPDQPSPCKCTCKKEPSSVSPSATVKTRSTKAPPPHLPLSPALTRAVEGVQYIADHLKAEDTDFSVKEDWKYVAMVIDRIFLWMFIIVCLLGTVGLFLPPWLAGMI
In short: (§1)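 HEK-293 lines stably expressing human α4β2 or α3β4 nAChR, grown 24-48 h at 37 °C on poly-D-lysine in DMEM/10% FBS. Loaded with 2-4 µM Fluo-4 AM for ~0.75-1 h at room temperature in the dark, in NMDG Ringer pH 7.4. Serial log dilutions added, then peak calcium fluorescence read on FLIPR after buffer-blank subtraction.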

[2] = target: T2, Neuronal acetylcholine receptor; alpha3/beta4 (Homo sapiens, UniProt P30926+P32297); assay: Agonist activity at recombinant human alpha3beta4 nAChR expressed in HEK293 cells assessed as induction of calcium influx by FLIPR assay relative to nicotine; format: functional, cell-based; in short: as §1
T2 sequence (P30926 whole entry): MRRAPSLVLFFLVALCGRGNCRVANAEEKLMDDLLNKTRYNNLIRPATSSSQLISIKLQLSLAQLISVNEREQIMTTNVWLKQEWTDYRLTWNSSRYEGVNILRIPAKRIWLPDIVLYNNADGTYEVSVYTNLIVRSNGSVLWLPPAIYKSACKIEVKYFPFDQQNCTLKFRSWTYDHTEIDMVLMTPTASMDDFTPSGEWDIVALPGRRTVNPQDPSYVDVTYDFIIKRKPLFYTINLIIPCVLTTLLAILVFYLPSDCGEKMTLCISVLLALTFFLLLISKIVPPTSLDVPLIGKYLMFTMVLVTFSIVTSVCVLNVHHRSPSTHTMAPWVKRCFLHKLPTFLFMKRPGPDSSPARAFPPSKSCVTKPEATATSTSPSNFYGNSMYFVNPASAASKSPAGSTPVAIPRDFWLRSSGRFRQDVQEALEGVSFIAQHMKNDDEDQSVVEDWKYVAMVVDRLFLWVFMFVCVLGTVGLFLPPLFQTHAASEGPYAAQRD
T2 sequence (P32297 whole entry): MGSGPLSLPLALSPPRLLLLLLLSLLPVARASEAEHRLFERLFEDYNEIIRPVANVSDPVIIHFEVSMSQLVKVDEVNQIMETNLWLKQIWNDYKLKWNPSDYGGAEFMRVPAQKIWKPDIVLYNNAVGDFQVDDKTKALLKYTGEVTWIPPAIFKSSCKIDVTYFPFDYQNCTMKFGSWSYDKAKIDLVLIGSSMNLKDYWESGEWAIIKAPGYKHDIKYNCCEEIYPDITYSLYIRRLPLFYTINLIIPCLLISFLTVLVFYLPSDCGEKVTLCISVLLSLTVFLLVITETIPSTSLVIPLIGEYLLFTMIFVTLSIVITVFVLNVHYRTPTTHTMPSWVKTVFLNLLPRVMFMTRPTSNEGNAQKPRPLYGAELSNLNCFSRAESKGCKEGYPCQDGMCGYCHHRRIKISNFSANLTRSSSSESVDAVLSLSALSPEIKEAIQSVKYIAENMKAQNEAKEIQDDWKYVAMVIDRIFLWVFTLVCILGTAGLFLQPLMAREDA

[3] = target: T1, Neuronal acetylcholine receptor; alpha4/beta2; assay: Agonist activity at recombinant human alpha-4-beta-2 nAChR expressed in HEK293 cells assessed as induction of calcium influx by FLIPR assay; format: functional, cell-based
[4] = Displacement of [3H]cytisine from neuronal nicotinic acetylcholine receptor in rat brain membrane; format: cell membranes
[5] = target: T2, Neuronal acetylcholine receptor; alpha3/beta4; assay: Agonist activity at recombinant human alpha-3-beta-4 nAChR expressed in HEK293 cells assessed as induction of calcium influx by FLIPR assay; format: functional, cell-based

`N#Cc1cc(N2C[C@H]3CNC[C@H]32)cnc1Br` showed an Activity [1] of 100%, an Activity [2] of 95% and an EC50 ([3]; read-out: EC50) of 400 nM. The EC50 ([3]; read-out: Log EC50 (converted)) was 324 nM, the Ki [4] was 0.3 nM and the “Log Ki” value [4] was -9.6. The EC50 ([5]; read-out: EC50) was 2000 nM.

Compound `Cc1ncc(N2C[C@H]3CN[C@H]3C2)cc1C#N` has an Activity [1] of 136%, an Activity [2] of 101% and an EC50 ([3]; read-out: EC50) of 500 nM. For the same compound, the EC50 ([3]; read-out: Log EC50 (converted)) was 43.7 nM, the Ki [4] was 0.06 nM and the “Log Ki” value [4] was -10.22. It also gave an EC50 ([5]; read-out: EC50) of 90 nM.

With `Clc1cc(N2C[C@@H]3CN[C@@H]3C2)cnc1Cl` [SOFINICLINE] the Activity [1] was 110%, the Activity [2] was 92% and the EC50 ([3]; read-out: EC50) was 400 nM. For the same compound, the Ki [4] was 0.3 nM, the “Log Ki” value [4] was -9.53 and the EC50 ([5]; read-out: EC50) was 1500 nM.

Work on `c1cncc(N2C[C@H]3CN[C@H]3C2)c1` yielded an Activity [1] of 181%, an Activity [2] of 119% and an EC50 ([3]; read-out: EC50) of 300 nM. For the same compound, the Ki [4] was 0.1 nM, the “Log Ki” value [4] was -9.96 and the EC50 ([5]; read-out: EC50) was 6000 nM. The EC50 ([5]; read-out: Log EC50 (converted)) was 603 nM.

With `CN1CCC[C@H]1c1cccnc1` [NICOTINE] the Activity [1] was 101% and the Activity [2] was 89%.

Work on `Cc1ncc(N2C[C@@H]3CNC[C@@H]32)cc1C#N` yielded an Activity [1] of 116%, an Activity [2] of 95% and an EC50 ([3]; read-out: EC50) of 500 nM. The Ki [4] was 0.7 nM, the “Log Ki” value [4] was -9.18 and the EC50 ([5]; read-out: EC50) was 1600 nM.

For `Clc1ccc(N2C[C@@H]3CN[C@@H]3C2)cn1`, the Activity [1] was 162%, the Activity [2] was 110% and the EC50 ([3]; read-out: EC50) was 200 nM. The EC50 ([3]; read-out: Log EC50 (converted)) was 162 nM, the Ki [4] was 0.6 nM and the “Log Ki” value [4] was -9.24. It also gave an EC50 ([5]; read-out: EC50) of 400 nM.

Compound `Clc1ccc(N2C[C@H]3CNC[C@H]32)cn1` has an Activity [1] of 127%, an Activity [2] of 104% and an EC50 ([3]; read-out: EC50) of 600 nM. The EC50 ([3]; read-out: Log EC50 (converted)) was 537 nM, the Ki [4] was 1.2 nM and the “Log Ki” value [4] was -8.91. For the same compound, the EC50 ([5]; read-out: EC50) was 1100 nM.

In the case of `COc1cc(N2C[C@H]3CN[C@H]3C2)cnc1Br`, the Activity [1] is reported as 159%, the Activity [2] is reported as 113% and the EC50 ([3]; read-out: EC50) is reported as 200 nM. The EC50 ([3]; read-out: Log EC50 (converted)) was 148 nM, the Ki [4] was 0.07 nM and the “Log Ki” value [4] was -10.15. The EC50 ([5]; read-out: EC50) was 100 nM.

In the case of `Brc1cc(N2C[C@H]3CNC[C@H]32)cnc1Br`, the Activity [1] is reported as 131%, the Activity [2] is reported as 94% and the EC50 ([3]; read-out: EC50) is reported as 6900 nM. The EC50 ([3]; read-out: Log EC50 (converted)) was 676 nM, the Ki [4] was 0.5 nM and the “Log Ki” value [4] was -9.35. The EC50 ([5]; read-out: EC50) was 1100 nM.

Work on `COc1cncc(N2C[C@H]3CNC[C@H]32)c1` yielded an Activity [1] of 90%, an Activity [2] of 72% and an EC50 ([3]; read-out: EC50) of 3600 nM. The EC50 ([3]; read-out: Log EC50 (converted)) was 3390 nM, the Ki [4] was 0.8 nM and the “Log Ki” value [4] was -9.12. It also gave an EC50 ([5]; read-out: EC50) of 25800 nM.

In the case of `Cc1cc(N2C[C@H]3CNC[C@H]32)cnc1Cl`, the Activity [1] is reported as 133%, the Activity [2] is reported as 97% and the EC50 ([3]; read-out: EC50) is reported as 200 nM. The EC50 ([3]; read-out: Log EC50 (converted)) was 229 nM, the Ki [4] was 0.2 nM and the “Log Ki” value [4] was -9.7. For the same compound, the EC50 ([5]; read-out: EC50) was 600 nM.

For `Clc1cc(N2C[C@@H]3CNC[C@@H]32)cnc1Cl`, the Activity [1] was 110%, the Activity [2] was 87% and the EC50 ([3]; read-out: EC50) was 900 nM. For the same compound, the Ki [4] was 1.2 nM, the “Log Ki” value [4] was -8.93 and the EC50 ([5]; read-out: EC50) was 2600 nM.

`Brc1cncc(N2C[C@H]3CN[C@H]3C2)c1` gave an Activity [1] of 161%, an Activity [2] of 115% and an EC50 ([3]; read-out: EC50) of 1100 nM. The Ki [4] was 0.1 nM, the “Log Ki” value [4] was -10.2 and the EC50 ([5]; read-out: EC50) was 200 nM. It also gave an EC50 ([5]; read-out: Log EC50 (converted)) of 240 nM.

Work on `Brc1cncc(N2C[C@@H]3CNC[C@@H]32)c1` yielded an Activity [1] of 20%, an Activity [2] of 23% and an EC50 ([3]; read-out: EC50) of 11400 nM. For the same compound, the EC50 ([3]; read-out: Log EC50 (converted)) was 8710 nM, the Ki [4] was 1.5 nM and the “Log Ki” value [4] was -8.83. It also gave an EC50 ([5]; read-out: EC50) of 6600 nM and an EC50 ([5]; read-out: Log EC50 (converted)) of 3090 nM.

Work on `Clc1ccc(N2C[C@@H]3CNC[C@@H]32)cn1` yielded an Activity [1] of 107%, an Activity [2] of 94% and an EC50 ([3]; read-out: EC50) of 300 nM. For the same compound, the Ki [4] was 1.3 nM, the “Log Ki” value [4] was -8.9 and the EC50 ([5]; read-out: EC50) was 1200 nM.

`c1coc(-c2cncc(N3C[C@H]4CNC[C@H]43)c2)n1` gave an Activity [1] of under 10% and an Activity [2] of under 10%.

Compound `C#Cc1cncc(N2C[C@H]3CNC[C@H]32)c1` has an Activity [1] of 77%, an Activity [2] of 57% and an EC50 ([3]; read-out: EC50) of 13400 nM. For the same compound, the EC50 ([3]; read-out: Log EC50 (converted)) was 4900 nM, the EC50 ([5]; read-out: EC50) was 86900 nM and the EC50 ([5]; read-out: Log EC50 (converted)) was 77600 nM.

`Brc1cncc(N2C[C@H]3CNC[C@H]32)c1` showed an Activity [1] of 31%, an Activity [2] of under 10% and an EC50 ([3]; read-out: EC50) of 4400 nM. For the same compound, the EC50 ([3]; read-out: Log EC50 (converted)) was 4070 nM, the Ki [4] was 3.1 nM and the “Log Ki” value [4] was -8.51.

Work on `N#Cc1cncc(N2C[C@H]3CNC[C@H]32)c1` yielded an Activity [1] of 65%, an Activity [2] of 16% and an EC50 ([3]; read-out: EC50) of 5900 nM. The EC50 ([3]; read-out: Log EC50 (converted)) was 5130 nM, the Ki [4] was 3.2 nM and the “Log Ki” value [4] was -8.5.

`Clc1ccc(C2CC3CCC2N3)cn1` (stereo unspecified) [EPIBATIDINE] gave an Activity [1] of 133% and an Activity [2] of 103%.
